Test results reported in article PMC8048816 (Angewandte Chemie (International Ed. in English), 2021).
Like-named read-outs stand apart in the source and are kept apart here.

Assays:
Format in all cases: binding
LecA [1] = molecular target: T1, LecA (Pseudomonas aeruginosa, UniProt Q05097); conditions: for FP with 2ME Inhibition [%] at 4 mM / FP Inhibition [%] at 4 mM: 4 mM catechol, average and std. dev. of 3 experiments; for FP with 2ME Inhibition [%] at 4 mM: with 2-mercaptoethanol; for FP Inhibition [%] at 4 mM: without 2-mercaptoethanol
T1 sequence (Q05097 2-122 limits assumed): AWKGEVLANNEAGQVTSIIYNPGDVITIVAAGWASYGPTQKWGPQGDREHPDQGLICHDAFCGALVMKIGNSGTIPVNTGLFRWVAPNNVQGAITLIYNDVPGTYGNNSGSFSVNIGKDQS
Method in brief: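 Competitive fluorescence polarization assay measuring displacement of a Cy5-labelled galactoside probe from LecA. The Cy5 probe replaced an earlier fluorescein conjugate to avoid spectral overlap. Test compound at 4 mM, with or without 2-mercaptoethanol; some compounds at 25 % DMSO. Methyl α-D-galactoside as positive control. Percent inhibition given as average and std. dev. of 3 experiments.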

LecA [2] = molecular target: T1, LecA; experiment: thermal shift assay; conditions: change of LecA melting point, 4 mM test compound, average of two experiments
5FW‐LecA = molecular target: T2, 5FW‐LecA (Pseudomonas aeruginosa, UniProt Q05097); experiment: protein-observed 19F; conditions: 1.5 mM catechol, 200 µM 5FW-LecA; n.s.=not significant
T2 sequence (Q05097 2-122 limits assumed): T1 sequence (Q05097 2-122 limits assumed)

LecA [3] = molecular target: T1, LecA; experiment: ligand-observed T1ρ relaxation NMR; conditions: for effect of excess Me‐α‐D‐Gal on T1ρ relaxation with LecA: displacement experiment; for T1ρ relaxation rate in presence of LecA: with vs without LecA
LecA [4] = molecular target: T1, LecA; conditions: read-out: inhibition at 3.3 mM
Method in brief: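 Purchased virtual-screening hits from the NCI Diversity IV set, selected for structural diversity, were tested once at 3.3 mM. Assay: the established competitive fluorescence polarization assay, scoring displacement of a fluorescent galactoside ligand from LecA as percent inhibition.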

LecA [5] = molecular target: T1, LecA; experiment: surface plasmon resonance
Method in brief: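 Recombinant LecA was immobilized for SPR. Test compound was injected at two concentrations: 0.2 and 1 mM, or 0.2 and 0.5 mM for some compounds. Steady-state binding responses were read from sensorgrams. 0.1 mM pNPGal was injected as positive control to monitor LecA activity and normalize data. Kd came from multi-cycle kinetic analyses of prioritized compounds.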

Langerin ECD = Langerin ECD (Homo sapiens, UniProt Q9UJ71); experiment: 1H STD competition NMR with mannose; conditions: 1 mM compound, 20 μM Langerin ECD, 100 mM D-mannose
Langerin ECD, sequence (Q9UJ71 65-328 limits assumed): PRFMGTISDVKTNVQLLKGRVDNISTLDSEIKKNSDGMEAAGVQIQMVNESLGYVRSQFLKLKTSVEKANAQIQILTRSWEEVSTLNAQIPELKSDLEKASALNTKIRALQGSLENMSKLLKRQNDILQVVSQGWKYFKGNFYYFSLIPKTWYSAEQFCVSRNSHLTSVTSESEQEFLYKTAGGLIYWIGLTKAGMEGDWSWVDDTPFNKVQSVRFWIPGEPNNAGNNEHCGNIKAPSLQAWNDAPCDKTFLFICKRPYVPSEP

human Langerin CRD = human Langerin CRD (Homo sapiens, UniProt Q9UJ71, V278A); experiment: 1H-15N HSQC NMR; conditions: 1 mM compound, 100 μM Langerin CRD
human Langerin CRD, sequence (Q9UJ71 202-320 V278A): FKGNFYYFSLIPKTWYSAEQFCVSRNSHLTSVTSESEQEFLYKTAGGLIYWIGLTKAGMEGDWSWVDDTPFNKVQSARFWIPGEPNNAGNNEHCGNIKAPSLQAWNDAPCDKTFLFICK

[6] = read-out: FP Inhibition [%] at 4 mM
[7] = read-out: FP with 2ME Inhibition [%] at 4 mM

SMILES	FP with 2ME Inhibition [%] at 4 mM (LecA [1])	FP Inhibition [%] at 4 mM (LecA [1])	TSA ΔT [K] (LecA [2])	PrOF NMR CSP of W42 [ppm] (5FW‐LecA)	effect of excess Me‐α‐D‐Gal on T1ρ relaxation with LecA (LecA [3])	T1ρ relaxation rate in presence of LecA (LecA [3])	inhibition at 4000 µM (LecA [1]; [6]) [%]	inhibition at 4000 µM (LecA [1]; [7]) [%]	inhibition at 3300 µM (LecA [4]) [%]	Kd (LecA [5]) [µM]	ligand efficiency (LecA [5]; from SPR Kd)	reduction in peak intensities in STD NMR spectra in presence of mannose (Langerin ECD) [%]	chemical shift perturbations of Langerin CRD resonances (human Langerin CRD)
Oc1ccccc1O [Compound 1, catechol]	none	inconcl.	−4.5 K	n.s.									
O=C(c1ccccc1)c1ccc(O)c(O)c1 [Compound 23, 4‐benzoyl catechol]			+0.36 K	0.110 ppm			39 ± 5	39					
O=C(c1ccc(Cl)cc1)c1ccc(O)c(O)c1 [Compound 24, 4‐parachlorobenzoyl catechol]				0.185 ppm			29 ± 3	22 ± 2					
N#Cc1cccc(O)c1O [Compound 3, 3‐cyano catechol]			+1.8 K	0.045 ppm			23 ± 2	23		1110 ± 70	0.40	65	promoted chemical shift perturbations (CSPs)

Now from value to compound, other results behind:

FP with 2ME Inhibition [%] at 4 mM (LecA [1])	FP Inhibition [%] at 4 mM (LecA [1])	TSA ΔT [K] (LecA [2])	PrOF NMR CSP of W42 [ppm] (5FW‐LecA)	effect of excess Me‐α‐D‐Gal on T1ρ relaxation with LecA (LecA [3])	T1ρ relaxation rate in presence of LecA (LecA [3])	inhibition at 4000 µM (LecA [1]; [6]) [%]	inhibition at 4000 µM (LecA [1]; [7]) [%]	inhibition at 3300 µM (LecA [4]) [%]	Kd (LecA [5]) [µM]	ligand efficiency (LecA [5]; from SPR Kd)	reduction in peak intensities in STD NMR spectra in presence of mannose (Langerin ECD) [%]	SMILES	chemical shift perturbations of Langerin CRD resonances (human Langerin CRD)
none	inconcl.	−15.4 K	0.130 ppm	no significant effect	much weaker							CC(C)(C)c1ccc(O)c(O)c1 [Compound 13, 4‐tert‐butyl catechol]	
		+0.35 K	0.08 ppm	fully reversed to the free state	strongly increased	10 ± 2	11 ± 2	~10				CC(C)C(=O)c1ccc(O)c(O)c1 [Compound 21, 4‐isobutyryl catechol]	
none	inconcl.	−11.0 K	n.s.									Cc1ccc(O)c(O)c1 [Compound 11, 4‐methyl catechol]	
